Counter-ions that a name gives are not always drawn.
Key:
xenograft models = settings: doses lower than 50 mg/kg (ip daily); cited from earlier work
[1] = system: human ether-a-go-go-related gene (hERG) potassium channel; settings: cited from earlier work
breast cancer BT-474 = settings: after 72 h treatment; cited from earlier work
[2] = system: melanoma A375 cells expressing GFP-LC3; experiment: GFP-LC3 reporter autophagy assay; format: cell-based, human; settings: 24 h treatment; for GFP-LC3-positive autophagosomes (fluorescent dots per cell): different concentrations
In short: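 A375 melanoma cells were stably transfected with EGFP-LC3B and G418-selected; the clone used was validated with 10 μM chloroquine. Cells on glass-bottom plates were exposed to varied compound concentrations for 24 h, fixed in 4% PFA and Hoechst 33342-stained. GFP-LC3 perinuclear dots per cell were counted by fluorescence microscopy, ten fields per dose, four independent replicates.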

several tumor cell lines = settings: cited from earlier work
[3] = Liver microsomal stability, mouse and human, UDPGA; format: in vitro ADME; settings: for m,h-LM % at 120 min / m,h-LM t1/2: mouse and human liver microsomes; for m,h-LM % at 120 min: UDPGA, compound remaining at 120 min; for half-life at 4.6 μM: mouse and human, liver microsomes with alamethicin, pH 7.5; for m,h-LM t1/2: UDPGA cofactor
In short: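 Phase II: compound from a 10 mM DMSO stock (4.6 μM final) was preincubated 15 min at 37 °C with mouse or human liver microsomes plus alamethicin in 0.1 M Tris-HCl pH 7.5, 10% DMSO. UDPGA, D-saccharic acid lactone and MgCl₂ were added and incubated 2 h at 37 °C. Samples at 0–120 min were quenched in cold MeCN with internal standard. No-cofactor matrix controls were run. Mean of ≥2 experiments, duplicates.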

Tolerability studies = format: in vivo, female CD1 mice; settings: for reduction in body weight: after 8 days
In short: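 Female CD1 mice (8–9 weeks, 4-day acclimation), 3 per group, received ip compound in saline; controls got saline ip daily. Regimens: 138 μmol/kg daily or every other day; 69 μmol/kg daily or 3 days on/2 off, over an 8-day period. Behavior, body weight, food and water intake were recorded daily. Weight on the pre-treatment day was set to 100%.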

BT-474 cells = experiment: Apoptosis in BT-474; format: cell-based, human; settings: BT-474, different concentrations, 24 h
In short: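 Poly-caspase activity detected with a live-cell red/green caspase apoptosis detection kit. Cleaved PARP measured by immunoblot in TBS-T with 5% BSA: primary antibody 1:2000, GAPDH loading control 1:100000, HRP-conjugated secondaries 1:10000.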

A375 xenografts = experiment: A375 subcutaneous xenograft model; format: in vivo, female NMRI-Foxn1nu mice
[4] = 30 mg/kg ip, 3/5 d schedule, day 15

CCN(CC)CCCC(C)Nc1ccnc2cc(Cl)ccc12 (stereo not shown) [CQ, Chloroquine]
efficacy in xenograft models (xenograft models): completely ineffective
concentrations blocking hERG activity [1]: single-digit

CN1CCN(Cc2cc(CNC3(c4ccccc4F)CCCC3)ccc2O)CC1 [Compound 1a, 4-[[[1-(2-fluorophenyl)cyclopentyl]amino]methyl]-2-[(4-methylpiperazin-1-yl)methyl]phenol]
IC50 (breast cancer BT-474): 30.1 µM

CN1CCC(Cc2cccc(CNC3(c4ccc(F)cc4)CCCC3)c2)CC1 [Compound 1e]
GFP-LC3-positive autophagosomes (fluorescent dots per cell) [2]: dose-dependent accumulation
in vitro anticancer activity, times higher than CQ (several tumor cell lines): up to 50 times
IC50 (breast cancer BT-474): 2.1 µM
m,h-LM % at 120 min [3]: > 95%
half-life at 4.6 μM [3]: > 2 h

COc1cc(F)ccc1C1(NCc2cccc(CC3CCN(C)CC3)c2)CCCC1 [Compound 5, 1-(4-Fluoro-2-methoxy-phenyl)-N-[[3-[(1-methyl-4-piperidyl)methyl]phenyl]methyl]cyclopentanamine Dihydrochloride]
m,h-LM % at 120 min [3]: > 95%
half-life at 4.6 μM [3]: > 2 h

CN1CCC(Cc2cccc(CNC3(c4ccc(F)cc4O)CCCC3)c2)CC1 [Compound 6, 5-Fluoro-2-[1-[[3-[(1-methyl-4-piperidyl)methyl]phenyl]methylamino]cyclopentyl]phenol Dihydrochloride]
m,h-LM % at 120 min [3]: > 95%
half-life at 4.6 μM [3]: > 2 h

CN1CCC(Cc2cccc(CNC3(c4ccc(F)c(F)c4)CCCC3)c2)CC1 [Compound 7, 1-(3,4-Difluorophenyl)-N-[[3-[(1-methyl-4-piperidyl)methyl]phenyl]methyl]cyclopentanamine;dihydrochloride]
m,h-LM % at 120 min [3]: > 95%
half-life at 4.6 μM [3]: > 2 h

COc1cc(C2(NCc3cccc(CC4CCN(C)CC4)c3)CCCC2)ccc1F [Compound 9, 1-(4-Fluoro-3-methoxy-phenyl)-N-[[3-[(1-methyl-4-piperidyl)methyl]phenyl]methyl]cyclopentanamine Dihydrochloride]
m,h-LM % at 120 min [3]: > 95%
half-life at 4.6 μM [3]: > 2 h

CN1CCC(Cc2cccc(CNC3(c4ccc(F)c(O)c4)CCCC3)c2)CC1 [Compound 10, 2-Fluoro-5-[1-[[3-[(1-methyl-4-piperidyl)methyl]phenyl]methylamino]cyclopentyl]phenol Dihydrochloride]
m,h-LM % at 120 min [3]: > 95%

CN1CCC(Cc2cc(CNC3(c4ccc(F)cc4)CCCC3)ccc2F)CC1 [Compound 11, N-[[4-Fluoro-3-[(1-methyl-4-piperidyl)methyl]phenyl]methyl]-1-(4-fluorophenyl)cyclopentanamine Dihydrochloride]
half-life at 4.6 μM [3]: > 2 h

CN1CCC(Cc2cc(CNC3(c4ccc(F)cc4)CCCC3)ccc2O)CC1 [Compound 12, 4-[[[1-(4-Fluorophenyl)cyclopentyl]amino]methyl]-2-[(1-methyl-4-piperidyl)methyl]phenol Dihydrochloride]
half-life at 4.6 μM [3]: > 2 h

CN1CCC(Cc2ccc(F)c(CNC3(c4ccc(F)cc4)CCCC3)c2)CC1 [Compound 14, N-[[2-Fluoro-5-[(1-methyl-4-piperidyl)methyl]phenyl]methyl]-1-(4-fluorophenyl)cyclopentanamine Dihydrochloride]
half-life at 4.6 μM [3]: > 2 h

CN1CCC(Cc2ccc(O)c(CNC3(c4ccc(F)cc4)CCCC3)c2)CC1 [Compound 15, 2-[[[1-(4-Fluorophenyl)cyclopentyl]amino]methyl]-4-[(1-methyl-4-piperidyl)methyl]phenol Dihydrochloride]
half-life at 4.6 μM [3]: > 2 h

CN1CCC(Cc2cc(CNC3(c4ccc(F)cc4)CCCC3)c(F)cc2F)CC1 [Compound 16, N-[[2,4-Difluoro-5-[(1-methyl-4-piperidyl)methyl]phenyl]methyl]-1-(4-fluorophenyl)cyclopentanamine Dihydrochloride]
half-life at 4.6 μM [3]: > 2 h

CN1CC2(CC(Cc3cccc(CNC4(c5ccc(F)cc5)CCCC4)c3)C2)C1 [Compound 21, 1-(4-Fluorophenyl)-N-[[3-[(2-methyl-2-azaspiro[3.3]heptan-6-yl)methyl]phenyl]methyl]cyclopentanamine Dihydrochloride]
half-life at 4.6 μM [3]: > 2 h

COc1cc(F)ccc1C1(NCc2ccc(F)c(CC3CCN(C)CC3)c2)CCCC1 [Compound 22, 1-(4-Fluoro-2-methoxy-phenyl)-N-[[4-fluoro-3-[(1-methyl-4-piperidyl)methyl]phenyl]methyl]cyclopentanamine Dihydrochloride]
half-life at 4.6 μM [3]: > 2 h

Fc1ccc(C2(NCc3ccc(F)c(CC4CCNCC4)c3)CCCC2)cc1 [Compound 24, 1-(4-Fluorophenyl)-N-[[4-fluoro-3-(4-piperidylmethyl)phenyl]methyl]cyclopentanamine Dihydrochloride]
reduction in body weight (Tolerability studies; 69 μmol/kg (31 mg/kg) ip daily): ≤ 5%
tolerability (body weight, water and food intake) (Tolerability studies; 69 μmol/kg (31 mg/kg) ip, 3/5 d schedule, 15-day period): well tolerated
signs of arched backs and lethargy (Tolerability studies; 138 μmol/kg (62 mg/kg) ip daily): did not observe clear signs of arched backs and lethargy
animal body weight (Tolerability studies; 138 μmol/kg (62 mg/kg) ip daily, after 2 days of treatment): significantly reduced
reduction in body weight (Tolerability studies; 138 μmol/kg (62 mg/kg) ip every other day): ≤ 5%
caspase-activity and cleaved PARP protein levels (BT-474 cells): dose-dependent induction
increase in fluorescent dots compared with 1e ([2]; all the doses tested): significantly higher increase
GFP-LC3-positive autophagosomes (fluorescent dots per cell) [2]: dose-dependent accumulation
tumor expression of REV-ERB target genes BMAL1 and PEPCK (A375 xenografts; 30 mg/kg ip for 2 days, tumors collected after 48 h, versus control): significantly higher expression
average tumor volume (excised tumors) (A375 xenografts; [4]): 307.7 mm^3
average tumor weight (A375 xenografts; [4]): 0.365 g
effects on body weight (A375 xenografts; 30 mg/kg ip, 3/5 d schedule, mice bearing A375 xenografts): negligible effects
m,h-LM t1/2 [3]: > 2 h
half-life at 4.6 μM [3]: > 2 h

Fc1ccc(C2(NCc3cc(CC4CCNCC4)ccc3F)CCCC2)cc1 [Compound 25, 1-(4-Fluorophenyl)-N-[[2-fluoro-5-(4-piperidylmethyl)phenyl]methyl]cyclopentanamine Dihydrochloride]
m,h-LM t1/2 [3]: > 2 h

CCN(CCO)CCCC(C)Nc1ccnc2cc(Cl)ccc12 (stereo not shown) [HCQ, hydroxychloroquine]
concentrations blocking hERG activity [1]: single-digit
